ChEMBL document CHEMBL5653631, “A Potent and Selective ULK1 Inhibitor Suppresses Autophagy and Sensitizes Cancer Cells to Nutrient Stress” (iScience, 2018)

Legend:
[1] = target: Calcium/calmodulin-dependent protein kinase type II subunit delta (Homo sapiens) (UniProt Q13557); assay: Inhibition of human recombinant CaMK2d at 15 nM related to control ULK1
[2] = target: Cyclin-dependent kinase 12 (Homo sapiens) (UniProt Q9NYV4); assay: Inhibition of human recombinant CRK7 at 15 nM related to control ULK1
Sequence of Cyclin-dependent kinase 12 (Homo sapiens) (Q9NYV4 whole entry, looked up): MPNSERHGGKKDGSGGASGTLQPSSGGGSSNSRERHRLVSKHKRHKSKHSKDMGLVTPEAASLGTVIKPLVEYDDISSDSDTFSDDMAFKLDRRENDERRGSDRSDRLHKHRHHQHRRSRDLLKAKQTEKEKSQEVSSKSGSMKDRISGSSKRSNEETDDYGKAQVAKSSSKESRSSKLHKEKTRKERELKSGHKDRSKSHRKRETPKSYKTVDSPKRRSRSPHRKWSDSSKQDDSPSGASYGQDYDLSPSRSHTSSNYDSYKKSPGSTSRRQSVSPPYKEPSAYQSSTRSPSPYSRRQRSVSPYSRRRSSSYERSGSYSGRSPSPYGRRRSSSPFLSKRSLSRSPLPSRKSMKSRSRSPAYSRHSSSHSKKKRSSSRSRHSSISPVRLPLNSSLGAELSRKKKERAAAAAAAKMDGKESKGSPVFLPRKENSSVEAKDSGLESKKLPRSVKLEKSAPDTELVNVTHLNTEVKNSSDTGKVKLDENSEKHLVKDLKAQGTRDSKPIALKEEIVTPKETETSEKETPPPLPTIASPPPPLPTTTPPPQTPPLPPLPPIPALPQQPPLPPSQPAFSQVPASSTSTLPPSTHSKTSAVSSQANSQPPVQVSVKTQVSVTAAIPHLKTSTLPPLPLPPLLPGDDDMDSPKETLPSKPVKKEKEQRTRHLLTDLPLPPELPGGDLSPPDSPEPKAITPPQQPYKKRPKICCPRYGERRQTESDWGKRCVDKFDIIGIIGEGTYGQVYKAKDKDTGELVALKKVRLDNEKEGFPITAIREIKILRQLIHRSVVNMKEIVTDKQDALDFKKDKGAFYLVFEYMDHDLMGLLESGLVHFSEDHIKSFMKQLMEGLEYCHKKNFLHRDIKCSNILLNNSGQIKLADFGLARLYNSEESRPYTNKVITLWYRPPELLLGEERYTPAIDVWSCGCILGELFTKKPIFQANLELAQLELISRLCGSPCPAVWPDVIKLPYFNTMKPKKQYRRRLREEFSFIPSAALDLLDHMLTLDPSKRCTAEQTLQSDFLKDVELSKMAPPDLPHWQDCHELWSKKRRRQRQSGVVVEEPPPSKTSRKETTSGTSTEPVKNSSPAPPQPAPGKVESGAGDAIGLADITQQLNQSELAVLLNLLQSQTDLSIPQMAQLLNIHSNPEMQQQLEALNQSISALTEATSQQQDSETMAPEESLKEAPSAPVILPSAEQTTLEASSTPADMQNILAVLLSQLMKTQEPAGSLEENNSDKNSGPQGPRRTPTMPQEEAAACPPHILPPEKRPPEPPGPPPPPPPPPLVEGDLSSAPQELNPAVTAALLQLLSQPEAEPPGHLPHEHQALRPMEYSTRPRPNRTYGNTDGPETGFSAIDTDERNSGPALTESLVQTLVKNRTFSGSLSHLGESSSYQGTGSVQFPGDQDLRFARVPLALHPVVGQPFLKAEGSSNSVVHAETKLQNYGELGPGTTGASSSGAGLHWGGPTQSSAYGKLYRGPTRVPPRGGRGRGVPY

[3] = target: T1, Tyrosine-protein kinase Mer (Homo sapiens) (UniProt Q12866); assay: Inhibition of human recombinant MER at 15 nM related to control ULK1
T1 sequence (whole entry): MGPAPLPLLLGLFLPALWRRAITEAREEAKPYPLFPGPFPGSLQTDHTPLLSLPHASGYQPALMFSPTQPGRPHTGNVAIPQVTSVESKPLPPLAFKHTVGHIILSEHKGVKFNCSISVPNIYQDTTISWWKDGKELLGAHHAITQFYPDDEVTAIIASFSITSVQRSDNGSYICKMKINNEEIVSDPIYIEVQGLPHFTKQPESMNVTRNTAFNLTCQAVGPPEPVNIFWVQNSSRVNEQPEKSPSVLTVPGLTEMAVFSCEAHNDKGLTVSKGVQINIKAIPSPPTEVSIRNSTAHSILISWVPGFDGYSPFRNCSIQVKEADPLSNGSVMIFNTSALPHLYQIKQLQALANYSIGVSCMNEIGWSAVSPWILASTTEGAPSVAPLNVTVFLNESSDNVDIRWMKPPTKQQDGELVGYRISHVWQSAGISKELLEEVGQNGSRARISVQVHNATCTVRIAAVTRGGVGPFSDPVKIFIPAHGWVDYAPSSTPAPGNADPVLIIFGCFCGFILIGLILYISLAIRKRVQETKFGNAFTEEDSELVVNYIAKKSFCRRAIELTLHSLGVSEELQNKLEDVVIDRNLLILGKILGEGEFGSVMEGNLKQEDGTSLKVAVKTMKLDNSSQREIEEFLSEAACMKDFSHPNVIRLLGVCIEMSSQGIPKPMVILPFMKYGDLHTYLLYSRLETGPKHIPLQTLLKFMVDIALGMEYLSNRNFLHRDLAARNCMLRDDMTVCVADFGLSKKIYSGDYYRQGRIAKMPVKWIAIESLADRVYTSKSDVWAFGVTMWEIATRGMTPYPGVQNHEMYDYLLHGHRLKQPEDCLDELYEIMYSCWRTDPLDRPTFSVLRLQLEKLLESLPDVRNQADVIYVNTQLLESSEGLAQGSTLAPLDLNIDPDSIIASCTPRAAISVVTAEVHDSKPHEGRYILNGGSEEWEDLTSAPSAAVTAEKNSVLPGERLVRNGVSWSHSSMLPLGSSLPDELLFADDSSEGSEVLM

[4] = target: Serine/threonine-protein kinase SIK2 (Homo sapiens) (UniProt Q9H0K1); assay: Inhibition of human recombinant QIK at 15 nM related to control ULK1
Sequence of Serine/threonine-protein kinase SIK2 (Homo sapiens) (Q9H0K1 whole entry, looked up): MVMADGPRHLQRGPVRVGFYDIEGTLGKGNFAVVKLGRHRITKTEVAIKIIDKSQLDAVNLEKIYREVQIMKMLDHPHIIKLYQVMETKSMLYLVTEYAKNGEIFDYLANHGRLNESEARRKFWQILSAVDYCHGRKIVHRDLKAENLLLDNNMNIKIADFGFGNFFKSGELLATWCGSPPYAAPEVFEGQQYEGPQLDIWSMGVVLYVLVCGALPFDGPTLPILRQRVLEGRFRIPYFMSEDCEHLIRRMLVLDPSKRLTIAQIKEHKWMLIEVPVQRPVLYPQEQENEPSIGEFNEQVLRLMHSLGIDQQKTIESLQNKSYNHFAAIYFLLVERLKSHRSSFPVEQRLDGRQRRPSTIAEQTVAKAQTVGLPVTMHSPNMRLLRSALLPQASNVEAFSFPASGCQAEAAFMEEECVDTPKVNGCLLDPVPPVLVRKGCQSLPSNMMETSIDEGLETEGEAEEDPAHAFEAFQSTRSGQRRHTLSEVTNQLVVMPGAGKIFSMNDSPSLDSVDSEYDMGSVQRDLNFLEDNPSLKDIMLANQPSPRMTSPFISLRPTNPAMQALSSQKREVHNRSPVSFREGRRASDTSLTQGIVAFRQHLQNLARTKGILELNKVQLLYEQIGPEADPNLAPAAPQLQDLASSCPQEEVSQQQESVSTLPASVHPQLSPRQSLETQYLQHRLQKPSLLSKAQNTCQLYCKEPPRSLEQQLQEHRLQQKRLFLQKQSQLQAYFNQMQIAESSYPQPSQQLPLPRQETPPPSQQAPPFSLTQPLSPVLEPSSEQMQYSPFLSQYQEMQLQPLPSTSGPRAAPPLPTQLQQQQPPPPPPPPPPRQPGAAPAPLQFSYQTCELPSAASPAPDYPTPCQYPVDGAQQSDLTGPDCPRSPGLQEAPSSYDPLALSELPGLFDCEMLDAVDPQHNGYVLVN

[5] = target: T2, Activin receptor type-1 (Homo sapiens) (UniProt Q04771); assay: Inhibition of human recombinant ALK2 at 40 nM in presence of ATP by radiometric assay relative to control
T2 sequence (whole entry): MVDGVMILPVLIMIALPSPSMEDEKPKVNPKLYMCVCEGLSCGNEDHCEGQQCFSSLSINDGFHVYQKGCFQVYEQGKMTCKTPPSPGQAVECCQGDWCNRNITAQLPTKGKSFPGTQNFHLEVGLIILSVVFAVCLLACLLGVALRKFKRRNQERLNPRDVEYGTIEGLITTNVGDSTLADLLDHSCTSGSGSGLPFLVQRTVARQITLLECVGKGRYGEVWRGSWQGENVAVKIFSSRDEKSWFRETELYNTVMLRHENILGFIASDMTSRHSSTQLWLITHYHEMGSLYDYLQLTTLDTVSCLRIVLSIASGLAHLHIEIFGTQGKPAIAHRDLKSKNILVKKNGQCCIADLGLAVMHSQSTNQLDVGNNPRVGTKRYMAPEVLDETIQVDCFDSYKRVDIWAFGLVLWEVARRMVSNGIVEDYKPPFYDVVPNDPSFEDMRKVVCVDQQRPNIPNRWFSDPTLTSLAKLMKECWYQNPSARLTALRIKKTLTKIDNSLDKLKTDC
Procedure, shortened: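 Panel of 327 recombinant human kinases, each assayed in vitro by radiometric activity assay in duplicate at a single inhibitor concentration per compound, chosen with reference to its ULK1 inhibition. Activity remaining was expressed as percent of vehicle control, and percent inhibition was calculated as 100 minus percent activity remaining.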

[6] = target: T3, Myotonin-protein kinase (Homo sapiens) (UniProt Q09013); assay: Inhibition of human recombinant DMPK1 at 40 nM in presence of ATP by radiometric assay relative to control
T3 sequence (whole entry): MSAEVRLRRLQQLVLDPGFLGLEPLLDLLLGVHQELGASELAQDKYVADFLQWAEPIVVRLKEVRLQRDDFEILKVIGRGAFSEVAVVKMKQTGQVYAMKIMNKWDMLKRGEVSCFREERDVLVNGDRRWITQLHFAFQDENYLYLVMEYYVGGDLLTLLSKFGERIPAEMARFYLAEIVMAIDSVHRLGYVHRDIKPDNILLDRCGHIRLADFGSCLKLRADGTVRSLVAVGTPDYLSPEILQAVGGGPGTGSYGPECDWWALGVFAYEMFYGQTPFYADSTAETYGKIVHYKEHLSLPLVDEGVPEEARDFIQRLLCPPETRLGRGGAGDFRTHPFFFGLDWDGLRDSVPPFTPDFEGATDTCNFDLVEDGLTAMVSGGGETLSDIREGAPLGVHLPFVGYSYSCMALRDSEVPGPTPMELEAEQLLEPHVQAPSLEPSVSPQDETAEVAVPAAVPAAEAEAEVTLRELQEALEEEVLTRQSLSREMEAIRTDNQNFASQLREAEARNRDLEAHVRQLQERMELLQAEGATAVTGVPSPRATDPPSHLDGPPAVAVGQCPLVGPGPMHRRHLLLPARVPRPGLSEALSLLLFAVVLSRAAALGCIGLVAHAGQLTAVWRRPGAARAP

Homo sapiens = species: Homo sapiens; assay: Inhibition of human recombinant KHS1 at 40 nM in presence of ATP by radiometric assay relative to control
[7] = target: T4, Tribbles homolog 2 (Homo sapiens) (UniProt Q92519); assay: Inhibition of human recombinant Trb2 at 40 nM related to control ULK1
T4 sequence (whole entry): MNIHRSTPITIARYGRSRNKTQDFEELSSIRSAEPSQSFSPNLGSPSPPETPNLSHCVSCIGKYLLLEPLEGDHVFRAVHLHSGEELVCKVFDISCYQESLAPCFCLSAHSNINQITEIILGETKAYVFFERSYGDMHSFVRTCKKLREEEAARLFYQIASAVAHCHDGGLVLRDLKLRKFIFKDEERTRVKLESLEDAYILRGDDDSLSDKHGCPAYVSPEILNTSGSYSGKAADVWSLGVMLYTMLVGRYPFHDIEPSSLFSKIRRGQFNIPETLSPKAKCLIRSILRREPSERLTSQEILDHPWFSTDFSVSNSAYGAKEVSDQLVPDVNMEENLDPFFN

Sequence of Calcium/calmodulin-dependent protein kinase type II subunit delta (Homo sapiens) (Q13557 whole entry): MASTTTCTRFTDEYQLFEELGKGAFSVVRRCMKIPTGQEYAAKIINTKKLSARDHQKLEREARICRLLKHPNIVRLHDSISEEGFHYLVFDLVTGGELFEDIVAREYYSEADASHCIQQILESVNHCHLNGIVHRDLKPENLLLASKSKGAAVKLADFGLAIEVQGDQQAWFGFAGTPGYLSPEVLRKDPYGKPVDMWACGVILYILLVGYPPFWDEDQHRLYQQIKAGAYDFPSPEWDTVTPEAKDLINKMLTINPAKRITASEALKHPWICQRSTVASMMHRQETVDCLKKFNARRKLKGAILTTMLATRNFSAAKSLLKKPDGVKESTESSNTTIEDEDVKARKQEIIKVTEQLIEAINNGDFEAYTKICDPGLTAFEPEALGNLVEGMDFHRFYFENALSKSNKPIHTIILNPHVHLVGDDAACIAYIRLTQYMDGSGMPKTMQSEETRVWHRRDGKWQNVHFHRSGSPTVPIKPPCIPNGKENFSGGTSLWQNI

Row | fold change (FC) [1] | fold change (FC) [2] | fold change (FC) [3] | fold change (FC) [4] | inhibition [5] [%] | inhibition [6] [%] | inhibition (Homo sapiens) [%] | fold change (FC) [7] | SMILES
1 | 0.23 | 0.05 | 0.39 | 1.02 | – | – | – | – | CC(C)[C@H](NC(=O)c1cc(-c2cnn3cc(-c4ccc(OCCN5CCCCC5)cc4)cnc23)cs1)C(F)(F)F
2 | – | – | – | – | 56 | 5 | 0 | 0.47 | O=C(N[C@@H](C1CC1)C(F)(F)F)c1cc(-c2cnn3cc(-c4ccc(F)cc4)cnc23)cs1
